Laboratory results taken from ChEMBL document CHEMBL1124311, “Synthesis and antiallergy activity of 4-(diarylhydroxymethyl)-1-[3-(aryloxy)propyl]piperidines and structurally related compounds” (J Med Chem, 1989).
The source made the active and inactive calls. The calls are words filed in the database; no cut-off is given here.

How the values were obtained:
[1] = molecular target: Histamine H1 receptor (Cavia porcellus, UniProt P31389); assay: Inhibitory activity against Tritiated [3H]- mepyramine binding to Histamine H1 receptor in guinea pig cerebral cortex; assay type: tissue-based
Outline: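 Guinea pig (Dunkin-Hartley) cerebral cortex homogenised in cold 50 mM Na-K phosphate pH 7.5, washed by repeated 48000g spins, membranes resuspended at 30 mL buffer/g wet tissue. Incubated with 1.5 nM (final) [3H]mepyramine for 20 min at 25 °C. Stopped by cold-buffer washing and GF/B filtration, then scintillation counting. Six concentrations (1e-5 to 1e-10 M) in triplicate. IC50 from regression of logit % control binding vs log concentration.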

[2] = organism: Cavia porcellus; assay: Oal antiallergy activity in the guinea pig anaphylaxis (GPA) model of, at a pretreatment time of 5 h; assay type: functional; details: read-out: PD50
Outline: (§1)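 Fasted, sensitized Dunkin-Hartley guinea pigs, randomized into control (N = 8) and test (N = 4) groups, dosed by gavage at 10 mL/kg in 0.5% Tween 80 in water; theophylline 100 mg/kg po as reference. At the stated pretreatment time, each animal was exposed to aerosolized 1% (w/v) egg albumin at 10 L air/min for up to 5 min. Protection meant no collapse within 5 min. PD50 was calculated by Litchfield–Wilcoxon.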

[3] = organism: Cavia porcellus; assay: Oal antiallergy activity in the guinea pig anaphylaxis (GPA) model, at a pretreatment time of 24 h; assay type: functional; details: read-out: PD50; outline: as §1
[4] = test system: Rattus norvegicus; assay: Oral antiallergy activity in the passive foot anaphylaxis (PFA) model of rat, at a dose of 10 (mg/kg); not significantly different from negative control group; assay type: functional, organism-based
[5] = organism: Cavia porcellus; assay: Oral antiallergy activity in the guinea pig anaphylaxis (GPA) model of, at a pretreatment time of 6 h; assay type: functional; details: read-out: PD50; outline: as §1
[6] = organism: Cavia porcellus; assay: Oral antiallergy activity in the guinea pig anaphylaxis (GPA) model, at a pretreatment time of 1 h; assay type: functional; details: read-out: PD50; outline: as §1
[7] = test system: Rattus norvegicus; assay: Oral antiallergy activity in the passive foot anaphylaxis (PFA) model of rat, at a dose of 3.16 (mg/kg); - indicates not significantly different from negative control group.; assay type: functional, organism-based
[8] = test system: Rattus norvegicus; assay: Oral antiallergy activity in the passive foot anaphylaxis (PFA) model of rat, at a dose of 10 (mg/kg); Not significantly different from negative control group; assay type: functional, organism-based
[9] = organism: Rattus norvegicus; assay: Oral antiallergy activity in the passive foot anaphylaxis (PFA) model of rat, at a dose of 3.16; Activity equal to positive control group; assay type: functional, organism-based
[10] = test system: Rattus norvegicus; assay: Oral antiallergy activity in the passive foot anaphylaxis (PFA) model of rat, at a dose of 10 (mg/kg); Activity equal to positive control group; assay type: functional, organism-based
[11] = test system: Rattus norvegicus; assay: Oral antiallergy activity in the passive foot anaphylaxis (PFA) model of rat, at a dose of 1.0 (mg/kg); not significantly different from negative control group; assay type: functional, organism-based
[12] = test system: Rattus norvegicus; assay: Oral antiallergy activity in the passive foot anaphylaxis (PFA) model of rat, at a dose of 10 (mg/kg); Activity greater than positive control group; assay type: functional, organism-based
[13] = test system: Rattus norvegicus; assay: Oral antiallergy activity in the passive foot anaphylaxis (PFA) model of rat, at a dose of 1.0 (mg/kg);not significantly different from negative control group; assay type: functional, organism-based
[14] = test system: Rattus norvegicus; assay: Oral antiallergy activity in the passive foot anaphylaxis (PFA) model of rat, at a dose of 3.16 (mg/kg); Activity between positive and negative control groups; assay type: functional, organism-based

Histamine H1 receptor, sequence (P31389 whole entry): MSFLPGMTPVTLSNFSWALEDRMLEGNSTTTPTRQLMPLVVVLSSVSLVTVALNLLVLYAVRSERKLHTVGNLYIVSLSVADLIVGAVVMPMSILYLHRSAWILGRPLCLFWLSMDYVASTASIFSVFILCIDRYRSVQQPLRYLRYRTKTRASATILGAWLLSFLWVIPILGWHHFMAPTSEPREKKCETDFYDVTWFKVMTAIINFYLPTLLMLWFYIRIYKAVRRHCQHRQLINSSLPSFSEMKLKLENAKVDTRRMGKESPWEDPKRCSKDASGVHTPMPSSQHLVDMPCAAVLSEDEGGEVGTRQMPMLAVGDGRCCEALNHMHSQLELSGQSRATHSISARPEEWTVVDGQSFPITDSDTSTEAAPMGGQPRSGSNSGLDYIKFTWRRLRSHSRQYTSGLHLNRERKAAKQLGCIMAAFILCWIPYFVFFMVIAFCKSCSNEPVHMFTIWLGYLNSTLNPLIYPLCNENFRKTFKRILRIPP

## O=c1[nH]c2ccccc2n1CCCN1CCN(C(c2ccccc2)c2ccccc2)CC1 [OXATOMIDE]
[1]
  IC50: 9 nM
[2]
  ED50: 1 mg/kg
[3]
  ED50: 10 mg/kg

## CC(C)(C)c1ccc(C(O)CCCN2CCC(C(O)(c3ccccc3)c3ccccc3)CC2)cc1 (centres undefined) [TERFENADINE]
[4]
  PFA: inactive
[5]
  ED50: 3.2 mg/kg
[6]
  ED50: 1 mg/kg

## OC(c1ccc(F)cc1)(c1ccc(F)cc1)C1CCN(CCCCc2ccccc2)CC1
[7]
  PFA: Not significantly different from negative control group

## COc1cc(C(C)=O)ccc1OCCCN1CCC(C(O)c2ccccc2)CC1 (centres undefined)
[8]
  PFA: Not significantly different from negative control group

## Cc1ccc(OCCCN2CCC(C(O)(c3ccc(F)cc3)c3ccc(F)cc3)CC2)cc1
[9]
  PFA: Activity equal to positive control group
[10]
  PFA: Activity equal to positive control group
[11]
  PFA: Activity equal to positive control group

## CS(=O)(=O)Nc1ccc(OCCCN2CCC(C(O)(c3ccc(F)cc3)c3ccc(F)cc3)CC2)cc1
[12]
  PFA: Activity between positive and negative control groups
[13]
  PFA: Activity between positive and negative control groups
[14]
  PFA: Activity between positive and negative control groups
